Results published in article PMC8769552 (Science Advances, 2022).

Legend:
HeLa cells = experiment: Histone lactylation and acetylation in HeLa cells after inhibitor treatment; type: cell-based, human; conditions: 5-hour treatment, TMP195 5 μM, NAM 10 mM; for global histone lactylation levels: sodium butyrate 2 mM, TSA 1 μM, apicidin 1 μM
How it was run: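 HeLa cells treated 5 h with pan-HDAC inhibitors (2 mM or 1 μM), HDAC1–3-selective inhibitor (1 μM), class IIa-selective inhibitor (5 μM) or pan-sirtuin inhibitor (10 mM). Histone lactylation and acetylation by Western blot: blocked in 3% BSA/TBST 1 h at RT, primary antibody overnight at 4°C, LI-COR secondary 1:10,000 for 1 h, Odyssey imaging.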

[1] = tested on: HEK293T whole-cell lysates; experiment: Fluorogenic lysate deacylase assay; type: biochemical, human; conditions: 37°C, 60 min; for conversion of AMC substrate by whole-cell lysate: substrate 50 μM, lysate 30 μg per well, NAD+ 500 μM, tris buffer, n = 4
HDAC3 = type: biochemical, human; conditions: acid-extracted histones from HeLa cells, recombinant HDAC3
How it was run: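 Histones acid-extracted from HeLa cells (hypotonic sucrose/Triton wash, no-salt EDTA/EGTA step, 0.2 M H2SO4 overnight at 4°C, 20% TCA precipitation). 20 μg histones incubated with 0.2 μg recombinant human HDAC at 37°C for 1 or 4 h in tris buffer (50 mM tris/Cl, 137 mM NaCl, 2.7 mM KCl, 1 mM MgCl2, pH 8). Stopped by boiling 5 min in loading buffer; Western blot readout.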

HDAC1–3 = experiment: Fluorogenic substrate screening assay; type: biochemical, human; conditions: substrate 50 μM, HDACs 50 nM, tris buffer, 37°C, 60 min; n = 2
HDAC2 = experiment: Fluorogenic Michaelis-Menten assay; type: biochemical, human; conditions: K(D-la) versus K(L-la), Ac-LGK-AMC; stated for HDAC1/2
HDAC3/NCoR2 = HDAC3/NCoR2 (Homo sapiens, UniProt O15379+Q9Y618); experiment: Fluorogenic Michaelis-Menten assay; type: biochemical; conditions: K(D-la) versus K(L-la), Ac-LGK-AMC
Sequence of HDAC3/NCoR2 (O15379 whole entry): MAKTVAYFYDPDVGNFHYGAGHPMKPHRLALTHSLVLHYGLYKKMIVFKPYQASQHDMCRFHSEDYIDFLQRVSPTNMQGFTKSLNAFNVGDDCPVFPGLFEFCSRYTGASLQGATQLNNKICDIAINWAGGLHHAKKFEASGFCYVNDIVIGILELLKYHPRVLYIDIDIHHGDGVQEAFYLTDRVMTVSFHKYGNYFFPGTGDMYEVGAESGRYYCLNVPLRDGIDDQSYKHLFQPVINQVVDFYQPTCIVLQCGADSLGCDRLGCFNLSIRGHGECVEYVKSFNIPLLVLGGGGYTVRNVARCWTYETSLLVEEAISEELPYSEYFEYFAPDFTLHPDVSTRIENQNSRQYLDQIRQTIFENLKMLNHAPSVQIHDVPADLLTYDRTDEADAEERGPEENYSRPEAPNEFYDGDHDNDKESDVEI
Sequence of HDAC3/NCoR2 (Q9Y618 389-480 partner limits assumed): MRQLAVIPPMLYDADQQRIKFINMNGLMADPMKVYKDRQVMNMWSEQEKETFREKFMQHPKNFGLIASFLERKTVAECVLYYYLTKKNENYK

HDAC1 = HDAC1 (Homo sapiens, UniProt Q13547); experiment: Fluorogenic Michaelis-Menten assay; type: biochemical; conditions: K(D-la) versus K(L-la), Ac-LGK-AMC; stated for HDAC1/2
Sequence of HDAC1 (Q13547 whole entry): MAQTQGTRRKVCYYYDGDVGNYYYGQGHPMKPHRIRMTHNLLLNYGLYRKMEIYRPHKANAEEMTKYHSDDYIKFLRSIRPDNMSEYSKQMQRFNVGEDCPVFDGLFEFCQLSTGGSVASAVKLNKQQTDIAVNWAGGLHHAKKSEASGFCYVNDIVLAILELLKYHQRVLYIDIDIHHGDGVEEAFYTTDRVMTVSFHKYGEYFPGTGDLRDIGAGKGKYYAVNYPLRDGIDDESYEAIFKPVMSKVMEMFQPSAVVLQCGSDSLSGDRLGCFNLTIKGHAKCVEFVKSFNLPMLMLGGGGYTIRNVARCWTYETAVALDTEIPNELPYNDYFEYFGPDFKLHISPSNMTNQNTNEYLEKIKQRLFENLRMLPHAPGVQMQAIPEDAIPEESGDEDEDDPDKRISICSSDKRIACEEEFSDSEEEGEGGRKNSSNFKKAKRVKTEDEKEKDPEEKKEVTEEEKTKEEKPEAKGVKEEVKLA

NC(=O)c1cccnc1 [NAM, nicotinamide]
histone Kac levels (HeLa cells): does not affect histone Kac levels
global histone lactylation levels (HeLa cells): failed to affect histone lactylation levels substantially
effect of inhibitor on lysate deacylation of 1a–c ([1]; NAM 10 mM, substrates 50 μM): did not substantially change the outcome of the deacylation events

CC(C)(CNC(=O)c1cccc(-c2noc(C(F)(F)F)n2)c1)c1coc(-c2ccccc2)n1 [TMP195]
histone Kac levels (HeLa cells): lack of effect
global histone lactylation levels (HeLa cells): failed to affect histone lactylation levels substantially

CC(/C=C/C(=O)NO)=C\[C@@H](C)C(=O)c1ccc(N(C)C)cc1 [TSA, trichostatin A]
inhibition of HDAC3-mediated decrease of global histone lactylation (HDAC3): could be inhibited
global histone lactylation levels (HeLa cells): increased global histone lactylation levels

CCC(=O)CCCCC[C@@H]1NC(=O)[C@H]2CCCCN2C(=O)[C@H]([C@@H](C)CC)NC(=O)[C@H](Cc2cn(OC)c3ccccc23)NC1=O [apicidin]
inhibition of HDAC3-mediated decrease of global histone lactylation (HDAC3): could be inhibited
global histone lactylation levels (HeLa cells): enhanced lactylation

CCCC(=O)[O-].[Na+] [sodium butyrate]
global histone lactylation levels (HeLa cells): increased global histone lactylation levels

Ac-Ala-Pro-Arg-Lys(D-La)-AMC [1c]
conversion of AMC substrate by whole-cell lysate [1]: converted to a larger extent than its K(L-la) counterpart

Ac-Ala-Pro-Arg-Lys(L-La)-AMC [1b]
conversion of AMC substrate by whole-cell lysate [1]: able to remove the lactyl modifications, albeit to a lower extent than the corresponding Kac modification

Ac-Gln-Pro-Lys-Lys(L-La)-AMC [4b]
deacylase activity (AMC release) (HDAC1–3): measurable activity

Ac-Leu-Gly-Lys(D-La)-AMC [2c]
fold higher kcat/KM for 2c than for 2b (HDAC2): > 6 fold
fold higher kcat/KM for 2c than for 2b (HDAC3/NCoR2): 3.5 fold
fold higher kcat/KM for 2c than for 2b (HDAC1): > 6 fold
